Screening results as filed in PubChem BioAssay.
Shown are actives, neighbours in structure and some others; about 5.6% of the full set was active somewhere.
aDG glyco act: alpha-DG glycosylation activation; Pro5-aDG cells, alpha-DG glycosylation AlphaScreen (IIH6); 0% Pro5, 100% B10-LARGE cell signal; activation, % at 10 µM; hit rate 0.22% among 360,000; AID 624168;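 active = activation of at least 8% versus controls, or a plate z-score of at least 8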;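 also: Pro5 are CHO cells carrying HIG-tagged alpha-DG that lacks glycosylation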
NR3A LBD binder: modulates the human NR3A ligand-binding domain; NR3A LBD differential scanning fluorimetry, Tm shift; 0% = protein alone, 100% = glycine-bound protein; Tm shift relative to glycine control, % at 25 µM; hit rate 2.5% among 340,000; AID 1259313;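 active = melting temperature shift of at least 10% of the positive control shift, at one fixed dose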
UPR CHOP act: apoptotic UPR (CHOP) activation; CHO-CHOP luciferase reporter, luminescence; percent of tunicamycin response over DMSO baseline; activation, % at 10 µM; hit rate 0.34% among 330,000; AID 449763;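 active = at 10 µM dose, activation of 40% or more, normalized to positive control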
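System: CHO-CHOP luciferase reporter cell line; amount: 500 cells/well; buffer or medium: F12 medium containing 10% fetal bovine serum; incubation: 6 h compound exposure at 37 °C after overnight seeding; measured by: luciferase luminescence after 10 min with Steady-Glo reagent; evaluation: % reporter activation, DMSO baseline versus tunicamycin full activation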
XBP1 UPR activ: adaptive UPR (XBP1) activation | CHO-XBP1 luciferase reporter, IRE1-XBP1 UPR activation, luminescence; percent of tunicamycin response, DMSO as zero | activation, % at 20 µM | hit rate 0.33% among 330,000 | AID 463104;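 active = versus positive control, 20 µM dose yields 30% or more activation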
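Test system: CHO-XBP1 luciferase reporter cells | Buffer or medium: Serum-containing F12 medium, 10% FBS | Schedule: 6 h compound exposure at 37 °C, 5% CO2 | Detection: Steady-Glo luciferase glow luminescence, 10 min after reagent addition | Read-out basis: Activation, % of tunicamycin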
CHOP inh: CHOP inhibition in unfolded protein response; CHO-K1 CHOP-promoter luciferase, tunicamycin-induced, 15-18 h; inhibition, % at 10 µM; hit rate 3.8% among 220,000;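 active = compounds that reduced the stress-induced luciferase reporter signal by more than about 70% of percent inhibition, limit read from the data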
MPTP inh: inhibitors of mitochondrial permeability transition pore; isolated mouse mitochondria, Ca2+ swelling absorbance, 30 min; hit rate 1.4% among 360,000; AID 602449; inhibition, % at 10 µM;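 active = inhibition of 50% or more, scaled per plate between neutral and stimulator controls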
CHOP confirm: confirmation of CHOP induction inhibitors. shares compounds with CHOP inh. CHO-CHOP promoter luciferase reporter, tunicamycin-induced, luminescence. inhibition, % at 10 µM. hit rate 45% among 2,100. AID 504437;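 active = mean of three repeat readings of reporter signal inhibition above a set limit, cut at about 70% in these data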
Large screens that a line does not name were inactive (follow-up assays come after a bar, where shown); ! = repeats disagree.

CCOC(=O)c1sc(NC(=O)CSc2nnnn2-c2ccc(C)cc2C)nc1C	CHOP inh 100.2 | CHOP confirm inactive
CCCOc1ccc(N2C(=O)CC(NNC(=O)c3ccc(COc4ccccc4)o3)C2=O)cc1 (stereo not given)	CHOP inh 101.6 | CHOP confirm inactive
Cc1ccc(-n2[nH]c(C)c(C=Nc3ccc4[nH]c(=O)[nH]c4c3)c2=O)cc1	CHOP inh 102.7 | CHOP confirm inactive
Cc1ccc(S(=O)(=O)N[C@@H](Cc2ccccc2)C(=O)CCl)cc1	CHOP inh 107.6! | CHOP confirm inactive
CCCc1cc(-c2[nH]ncc2-c2ccc3c(c2)OCCCO3)c(O)cc1O	NR3A LBD binder 12.0, CHOP inh 101.3 | CHOP confirm inactive
Cc1ccc2c(c1)NC(=O)CC(c1ccccc1)=N2	none
CN(C)c1ccc(C(CNC(=O)c2ccco2)N2CCCC2)cc1 (stereo not given)	none (no result: CHOP inh)
CCCc1nc2ccccc2c(=O)n1/N=C/c1ccccc1O	none
Cc1ccc(Cc2c(-c3ccc(F)cc3)nc3cc(C)ccn23)cc1	none (no result: NR3A LBD binder, UPR CHOP act, XBP1 UPR activ, CHOP inh)
CC(=O)C(Sc1ncnc2sc3c(c12)CCCC3)C(C)=O	none
COc1c(C)oc2cc(O)ccc2c1=O	none
CCc1ccc(/C=c2\s/c(=C\C(=O)C(C)(C)C)[nH]c2=O)cc1	CHOP inh 106.6 | CHOP confirm 80.1
C[C@H](CO)N1C[C@H](C)[C@H](CN(C)S(=O)(=O)c2cn(C)cn2)Oc2ccc(NC(=O)Nc3ccc(C(F)(F)F)cc3)cc2CC1=O	none (no result: CHOP inh)
Cc1cc(C)cc(Oc2ccccc2C=O)c1	CHOP inh 98.7 | CHOP confirm inactive
Cc1nc2c(OCc3ccc(C(F)(F)F)cc3)cccn2c1N(C)Cc1cccs1	none (no result: NR3A LBD binder, UPR CHOP act, XBP1 UPR activ, CHOP inh)
COc1ccc(/C=C/C(=O)NC(=S)NNC(=O)Cc2cccs2)cc1	CHOP inh 109.9 | CHOP confirm inactive
COc1ccc(C(=O)c2c(C(F)(F)F)oc3c2C(=O)c2ccccc2C3=O)cc1	CHOP inh 105.7 | CHOP confirm 117.4
COc1ccc(NC(=O)N(C)C[C@H]2OCCCC[C@H](C)Oc3ccc(NS(=O)(=O)c4cn(C)cn4)cc3C(=O)N([C@H](C)CO)C[C@@H]2C)cc1	none (no result: NR3A LBD binder, UPR CHOP act, XBP1 UPR activ, CHOP inh)
O=[N+]([O-])c1ccc(CNCc2cc(Cl)ccc2O)cc1	none (no result: CHOP inh)
CS(=O)(=O)N(CC(=O)N1CCOCC1)c1ccccc1Br	none (no result: CHOP inh)
O=C(OCN1C(=O)c2ccccc2C1=O)C1CCCCC1	none
Cc1ccc2sc(N(CCCN(C)C)C(=O)c3ccc(S(=O)(=O)N4CCOCC4)cc3)nc2c1C	none (no result: CHOP inh)
Cc1nc([N+](=O)[O-])c(Br)n1Cc1ccc(Cl)c(Cl)c1	CHOP inh 104.8 (no result: UPR CHOP act, XBP1 UPR activ) | CHOP confirm inactive
Cn1c(SCC(=O)N/N=C/c2cc([N+](=O)[O-])ccc2O)nnc1-c1ccccc1	none
COC(=O)C1=C(C(=O)OC)[C@@H]2N(Cc3ccccc3)c3ccccc3[C@@]23C[C@@H](C(=O)OC)N(C(=O)COCc2ccccc2)C3=N1	none
CC1(C(=O)NCc2ccc(C(F)(F)F)cc2)CCN1C1Cc2ccccc2C1 (stereo not given)	none (no result: NR3A LBD binder, UPR CHOP act, XBP1 UPR activ, CHOP inh)
Cc1ccc(OCC(O)Cn2c(=N)n(Cc3ccccc3)c3ccccc32)cc1 (stereo not given)	CHOP inh 105 | CHOP confirm inactive
COc1ccc(C(=O)/C=C/C(=O)N(CC(=O)NC2CCCCC2)Cc2cccs2)c(O)c1	CHOP inh 107.7 | CHOP confirm 118.9
CNc1nc(Sc2cccc(C(F)(F)F)c2)cc(C(F)(F)F)n1	CHOP inh 101.1 | CHOP confirm 98.5
COc1ccc(-c2cc(C(=O)NCC(c3ccccc3)N(C)C)c3ccccc3n2)cc1OC (stereo not given)	none (no result: CHOP inh)
Cc1ccc(-c2nc(SCC(=O)NCC3CCCO3)c(-c3ccccc3)[nH]2)cc1 (stereo not given)	none
NC(=O)COC(=O)c1sc2ccccc2c1Cl	none
O=c1c(Br)c(Br)cnn1-c1ccccc1	CHOP inh 106 (no result: UPR CHOP act, XBP1 UPR activ) | CHOP confirm 118
Nc1c(N(C(=O)Nc2ccc(Cl)c(Cl)c2)C2CCCC2)c(=O)[nH]c(=O)n1Cc1ccccc1	CHOP inh 103.1 | CHOP confirm 114.8
CCOC(=O)N=Nc1c2ccccc2c2nc3no[nH]c3nc12	NR3A LBD binder 24.6, CHOP inh 104.5 | CHOP confirm 112.0
CC(=O)N1CCN(c2cc(N3CCCC3)c(F)cc2[N+](=O)[O-])CC1	none
COc1cc(/C=N/N=C(/C(=O)c2ccccc2)c2ccccc2)cc(OC)c1O	CHOP inh 99.1 | CHOP confirm inactive
Cc1ccccc1NC1=C/C(=N\S(=O)(=O)c2cccs2)c2ccccc2C1=O	CHOP inh 106.7 | CHOP confirm inactive
Cc1ccc(-n2c(C3CC3c3ccc(Cl)cc3)n[nH]c2=S)cc1 (stereo not given)	none
COc1ccc(O)c(C(=O)CC(=O)c2ccc(F)cc2)c1	CHOP inh 103.4 | CHOP confirm inactive
CN1CC(c2ccccc2)C2(SC(=S)N(Cc3ccco3)C2=O)C12C(=O)Nc1ccccc12 (stereo not given)	CHOP inh 101 | CHOP confirm 84
Cc1[nH]nc(-c2cccnc2)c1N=NN(C)C	none (no result: UPR CHOP act, XBP1 UPR activ, CHOP inh)
Cc1ccc(C)c(-n2nnnc2Sc2nnnn2-c2ccccc2)c1	none (no result: CHOP inh) | CHOP confirm inactive
CS(=O)(=O)c1ncc(Cl)c(C(=O)Nc2ccc(N3CCOCC3)cc2)n1	none (no result: CHOP inh) | CHOP confirm 116.9
Cc1cccc(NC(=O)CCCNC(=O)c2ccc(Cl)cc2)n1	none (no result: CHOP inh)
CC(=O)N1c2ccc(S(=O)(=O)NCCC(=O)Nc3ccc(F)cc3)cc2CC1C (stereo not given)	none (no result: CHOP inh)
COc1ccc(/C=N/NC(=O)c2cccc(OC(F)(F)C(F)F)c2)cc1O	none
Cn1c(-c2ccccc2)c(C(=O)CCl)c2ccccc21	CHOP inh 107.5 (no result: UPR CHOP act, XBP1 UPR activ) | CHOP confirm inactive
CCOC(=O)C1=C(CC)Nc2ccccc2N=C1NC(=O)c1cc(S(=O)(=O)N2CCOCC2)ccc1C	none (no result: CHOP inh)
CN(Cc1ccc(Cl)cc1)C(=O)CCl	CHOP inh 104.4 | CHOP confirm inactive
CCn1c(C)nc2cc(-c3nnc(-c4c(-c5ccccc5)noc4C)o3)ccc21	CHOP inh 102 | CHOP confirm 85
Cc1ccc(C2CC2c2n[nH]c(=S)n2-c2ccc(C)cc2)cc1 (stereo not given)	CHOP inh 100 | CHOP confirm inactive
COc1ccc(/C=C2\SC(=N)N(c3ccc(F)cc3)C2=O)cc1OC	CHOP inh 102 | CHOP confirm inactive
O=C(c1ccc(C(F)(F)F)n(Cc2ccc(Cl)cc2)c1=O)N1CCOCC1	none (no result: CHOP inh)
COC(=O)[C@]12CCCCC=C1N(CCC1=CCCCC1)C(=O)[C@H](CC(=O)N1CCN(C(=O)C3CC3)CC1)C2	none (no result: NR3A LBD binder, UPR CHOP act, XBP1 UPR activ, CHOP inh)
COc1ccccc1NC(=O)C(C)N(C)Cc1ccc(Cl)s1 (stereo not given)	none (no result: CHOP inh)
